The test system of assay [1] is TMD8. The assay can be described thus: Cytotoxicity against human TMD8 cells harboring MYD88 L265P mutant assessed as reduction in cell viability incubated for 72 hrs by CCK-8 assay. The conditions noted are these: TMD8, 72 h. It counts as functional, cell-based. Background: Tetrazolium dyes change colour on reduction, which living cells bring about.
The test system of assay [2] is Ramos. The assay is described as follows: Cytotoxicity against human Ramos cells harboring MYD88 assessed as reduction in cell viability incubated for 72 hrs by CCK-8 assay. It counts as functional, cell-based.
The test system of assay [3] is HT. The assay is described as follows: Cytotoxicity against human HT cells harboring MYD88 assessed as reduction in cell viability incubated for 72 hrs by CCK-8 assay. The assay is classed as functional, cell-based.
For assay [4], the system named is OCI-Ly10. The assay can be described thus: Cytotoxicity against human OCILY10 cells harboring MYD88 L265P mutant assessed as reduction in cell viability incubated for 72 hrs by CCK-8 assay. It counts as functional, cell-based. Particulars: OCI-Ly10, 72 h.
The target in assay [5] is T1, Interleukin-1 receptor-associated kinase 4 (Homo sapiens, UniProt Q9NWZ3).
T1 sequence (Q9NWZ3 whole entry): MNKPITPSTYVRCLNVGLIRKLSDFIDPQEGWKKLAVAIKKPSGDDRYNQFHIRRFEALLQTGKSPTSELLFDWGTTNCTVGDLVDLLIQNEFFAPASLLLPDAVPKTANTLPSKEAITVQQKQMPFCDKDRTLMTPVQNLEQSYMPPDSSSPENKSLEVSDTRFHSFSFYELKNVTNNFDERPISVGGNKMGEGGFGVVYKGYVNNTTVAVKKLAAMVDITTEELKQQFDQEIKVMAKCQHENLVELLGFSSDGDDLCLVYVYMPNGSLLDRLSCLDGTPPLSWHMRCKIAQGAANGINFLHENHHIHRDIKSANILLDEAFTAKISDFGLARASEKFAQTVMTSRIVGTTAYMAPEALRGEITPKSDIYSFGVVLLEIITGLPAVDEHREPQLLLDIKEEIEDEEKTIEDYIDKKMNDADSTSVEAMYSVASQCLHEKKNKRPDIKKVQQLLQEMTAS
The assay is described as follows: Inhibition of recombinant human His-tagged full length IRAK4 expressed in baculovirus expression system using Ser/Thr07 peptide as substrate incubated for 1 hr by Z'lyte assay.

Assay [6] addresses T2, Interleukin-1 receptor-associated kinase 4 (Homo sapiens) (UniProt Q9NWZ3).
T2 sequence (whole entry): T1 sequence (Q9NWZ3 whole entry)
The assay can be described thus: Inhibition of IRAK4 in human OCI-LY10 cells assessed as decrease in NF-kappaB phosphorylation at 0.3 to 10 uM incubated for 2 hrs by Western blot analysis. It counts as cell-based. Particulars: OCILY10, dose 0.3-10 µM. The gist of the method: (§1)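 OCI-LY10 or TMD8 cells, about 2×10^6 per well, treated with compound or DMSO for 2 h. Cells washed twice with PBS, lysed, then Western blotted for p-IRAK4 (Thr-345/Ser-346), p-IKKβ and p-p65. Bands quantified densitometrically; significance thresholds p<0.05, 0.01, 0.001.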
(In general: A western blot detects proteins with antibodies after separation by electrophoresis.)

The target in assay [7] is Mast/stem cell growth factor receptor Kit (Homo sapiens) (UniProt P10721). The assay can be described thus: Inhibition of c-Kit (unknown origin) at 0.1 uM incubated for 1 hr by ELISA relative to control. Summed up:
(§2)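 Part of a 20-kinase panel tested at 0.1 μM compound. Kinase inhibition measured by ELISA following previously described protocols.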
A general note: ELISA stands for enzyme-linked immunosorbent assay.

For assay [8], the system named is TMD8. The assay can be described thus: Cytotoxicity against human TMD8 cells harboring MYD88 L265P mutant assessed as combination index at 0.3 uM in presence of ibrutinib incubated for 72 hrs by CCK-8 assay. The assay is classed as functional. The gist of the method:
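TMD8 cells (RPMI1640, 10% FBS, penicillin–streptomycin, 0.05 mM 2-mercaptoethanol, 37 °C, 5% CO2), seeded at 10000-12000 cells/well, exposed to ibrutinib plus IRAK4 inhibitor at varied concentrations for 72 h. Viability read by CCK-8; combination index computed with CalcuSyn, CI below 1 taken as synergy.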

Assay [9] has as its system Receptor-type tyrosine-protein kinase FLT3 (Homo sapiens), P36888 [UNDEFINED MUTATION]. The assay can be described thus: Inhibition of FLT3-ITD mutant (unknown origin) at 0.1 uM incubated for 1 hr by ELISA relative to control. Summed up:
as §2

The target in assay [10] is T2, Interleukin-1 receptor-associated kinase 4 (Homo sapiens). The assay can be described thus: Inhibition of IRAK4 in human OCI-LY10 cells assessed as decrease in IKKbeta phosphorylation at 0.3 to 10 uM incubated for 2 hrs by Western blot analysis. The assay is classed as cell-based. The conditions noted are these: OCILY10, dose 0.3-10 µM. Summed up:
as §1

Assay [11] has the same target. The assay is described as follows: Inhibition of IRAK4 in human TMD8 cells assessed as decrease in IKKbeta phosphorylation at 0.3 to 10 uM incubated for 2 hrs by Western blot analysis. The assay is classed as cell-based. Particulars: dose 0.3-10 µM. Summed up: as §1
The target is the same in assay [12]. The assay can be described thus: Inhibition of IRAK4 in human OCILY10 cells assessed as decrease in IRAK4 Thr345/Ser346 phosphorylation incubated for 2 hrs by Western blot analysis. The conditions noted are these: dose 0.3-10 µM. The assay is classed as cell-based. Summed up: as §1
The target is the same in assay [13]. The assay is described as follows: Inhibition of IRAK4 in human TMD8 cells assessed as decrease in IRAK4 Thr345/Ser346 phosphorylation incubated for 2 hrs by Western blot analysis. The conditions noted are these: dose 0.3-10 µM. It counts as cell-based. The gist of the method:
as §1

Assay [14] shares this target. The assay is described as follows: Inhibition of IRAK4 in human TMD8 cells assessed as decrease in NF-kappaB phosphorylation at 0.3 to 10 uM incubated for 2 hrs by Western blot analysis. The assay is classed as cell-based. The conditions noted are these: dose 0.3-10 µM. The gist of the method:
as §1

Assay [15] has as its target Receptor-type tyrosine-protein kinase FLT3 (Homo sapiens) (UniProt P36888). The assay is described as follows: Inhibition of FLT3 (unknown origin) at 0.1 uM incubated for 1 hr by ELISA relative to control. The gist of the method:
as §2

Each structure is given as a SMILES string. The source made the active and inactive calls.

Receptor-type tyrosine-protein kinase FLT3 (Homo sapiens), sequence (P36888 whole entry): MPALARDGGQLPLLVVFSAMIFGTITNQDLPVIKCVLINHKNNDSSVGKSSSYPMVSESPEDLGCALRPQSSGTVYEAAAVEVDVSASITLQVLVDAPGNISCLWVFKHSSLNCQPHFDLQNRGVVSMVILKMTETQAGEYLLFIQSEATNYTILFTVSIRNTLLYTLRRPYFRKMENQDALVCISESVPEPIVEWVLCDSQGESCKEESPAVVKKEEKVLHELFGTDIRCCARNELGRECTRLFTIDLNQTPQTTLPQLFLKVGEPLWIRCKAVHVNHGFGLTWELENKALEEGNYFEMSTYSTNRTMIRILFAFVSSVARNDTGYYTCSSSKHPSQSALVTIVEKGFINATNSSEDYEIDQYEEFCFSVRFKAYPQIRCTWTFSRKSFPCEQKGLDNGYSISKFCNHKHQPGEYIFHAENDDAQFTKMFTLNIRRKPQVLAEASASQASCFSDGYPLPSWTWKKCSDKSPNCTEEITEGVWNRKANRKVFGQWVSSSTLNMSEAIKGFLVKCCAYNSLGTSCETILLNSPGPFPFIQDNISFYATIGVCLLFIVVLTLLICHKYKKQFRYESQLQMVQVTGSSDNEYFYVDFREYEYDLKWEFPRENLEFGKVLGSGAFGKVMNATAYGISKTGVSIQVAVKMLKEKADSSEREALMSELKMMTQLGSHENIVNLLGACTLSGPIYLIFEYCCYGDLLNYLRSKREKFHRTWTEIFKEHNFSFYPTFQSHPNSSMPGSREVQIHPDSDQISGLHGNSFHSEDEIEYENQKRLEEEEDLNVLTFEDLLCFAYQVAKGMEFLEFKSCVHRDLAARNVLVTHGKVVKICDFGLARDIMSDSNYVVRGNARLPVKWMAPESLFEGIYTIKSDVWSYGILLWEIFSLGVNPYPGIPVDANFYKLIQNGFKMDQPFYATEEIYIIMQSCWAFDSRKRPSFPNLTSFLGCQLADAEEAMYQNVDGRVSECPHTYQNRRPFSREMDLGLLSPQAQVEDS
Receptor-type tyrosine-protein kinase FLT3 (Homo sapiens), P36888 [UNDEFINED MUTATION], sequence (P36888 whole entry, looked up, change not shown): as the sequence (P36888 whole entry) above
Mast/stem cell growth factor receptor Kit (Homo sapiens), sequence (P10721 whole entry): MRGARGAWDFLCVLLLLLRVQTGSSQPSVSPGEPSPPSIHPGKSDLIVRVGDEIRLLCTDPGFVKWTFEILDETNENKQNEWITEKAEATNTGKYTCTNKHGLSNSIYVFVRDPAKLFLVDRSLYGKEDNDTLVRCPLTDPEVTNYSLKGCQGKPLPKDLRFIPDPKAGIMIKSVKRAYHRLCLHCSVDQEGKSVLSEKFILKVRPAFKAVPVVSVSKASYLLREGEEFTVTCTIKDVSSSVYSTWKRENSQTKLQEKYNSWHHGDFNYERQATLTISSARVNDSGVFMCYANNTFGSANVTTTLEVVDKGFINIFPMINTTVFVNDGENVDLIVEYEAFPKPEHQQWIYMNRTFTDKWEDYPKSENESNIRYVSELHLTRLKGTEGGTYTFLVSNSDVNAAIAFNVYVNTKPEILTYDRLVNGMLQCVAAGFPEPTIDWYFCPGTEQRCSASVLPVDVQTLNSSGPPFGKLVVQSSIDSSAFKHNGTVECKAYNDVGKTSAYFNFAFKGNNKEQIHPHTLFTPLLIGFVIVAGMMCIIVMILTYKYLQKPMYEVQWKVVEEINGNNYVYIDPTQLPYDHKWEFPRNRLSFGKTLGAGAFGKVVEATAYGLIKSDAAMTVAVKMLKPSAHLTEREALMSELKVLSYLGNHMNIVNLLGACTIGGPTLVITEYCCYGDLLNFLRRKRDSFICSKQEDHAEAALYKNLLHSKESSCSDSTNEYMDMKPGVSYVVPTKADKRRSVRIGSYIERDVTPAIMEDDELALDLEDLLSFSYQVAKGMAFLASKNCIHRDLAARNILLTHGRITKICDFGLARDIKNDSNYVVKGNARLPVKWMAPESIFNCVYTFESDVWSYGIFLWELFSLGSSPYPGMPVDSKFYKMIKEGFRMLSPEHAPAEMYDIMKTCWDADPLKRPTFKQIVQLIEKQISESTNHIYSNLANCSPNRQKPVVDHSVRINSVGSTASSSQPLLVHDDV

The IC50 is the point on the concentration scale where inhibition reaches its midpoint. As for `Cn1cc(NC(=O)c2cnc3ccc(N[C@@H]4CCCCNC4)nn23)c(C(F)F)n1`, the IC50 in assay [1] came to 1.2 µM; in assay [2] it was 7.2 µM; in [3], 35.9 µM; in [4], 0.8 µM; in assay [5], 0.009 µM.

Regarding `Cn1cc(NC(=O)c2cnc3ccc(N[C@@H]4CCCNC4)nn23)c(C(N)=O)n1`, in assay [5], the concentration for half-maximal inhibition (IC50) was 0.0125 µM.

Take `Cn1cc(NC(=O)c2cnc3ccc(N4CCC(N)CC4)nn23)c(C(F)F)n1`: in assay [5], the IC50 was 0.0803 µM.

`Cn1cc(NC(=O)c2ncn3ccc(N4CCC[C@@H](N)C4)nc23)c(C(F)F)n1`: the IC50 in [1] is above 50 µM; in assay [2], above 50 µM; in assay [3] it was above 50 µM; in assay [4], above 50 µM; in assay [5], above 1 µM.

With `CCn1cc(NC(=O)c2cnc3ccc(N[C@@H]4CCCNC4)nn23)c(C(F)(F)F)n1`, the IC50 in [1] was 6.1 µM; in [2], above 50 µM; in assay [3] it was above 50 µM; in assay [4] it was 3.6 µM; in assay [5], 0.0323 µM.

On to `O=C(Nc1cn(C2CCNCC2)nc1C(F)(F)F)c1cnc2ccc(N[C@@H]3CCCNC3)nn12`, for which the IC50 in [5] was found to be 0.0522 µM.

Consider `Cn1cc(NC(=O)c2cnc3ccc(N[C@@H]4CCCNC4)nn23)c(C#N)n1`, for which the half-inhibitory concentration (IC50) in [1] was 14.8 µM; in assay [2], 28.8 µM; in assay [3], above 50 µM; in assay [4] it was 5.8 µM; in assay [5], 0.0408 µM.

On to `Cn1cc(NC(=O)c2cnc3ccc(N4CCC[C@@H](N)C4)nn23)c(C(F)F)n1`, for which the IC50 in assay [1] was found to be 17.8 µM; in [2] it was 44.3 µM; in assay [3], 41.7 µM; in [4], 10.7 µM; in assay [5] it was 0.0087 µM.

For the compound `Cn1cc(NC(=O)c2cnc3ccc(N4CC[C@@H](N)C4)nn23)c(C(F)F)n1`, in assay [5], the half-maximal inhibitory concentration (IC50) is above 1 µM.

With `O=C(Nc1cn(C2CCOCC2)nc1C(F)(F)F)c1cnc2ccc(N[C@@H]3CCCNC3)nn12`, the IC50 in [1] is 11.1 µM; in assay [2], above 50 µM; in assay [3], above 50 µM; in assay [4], 10.5 µM; in assay [5], 0.0497 µM.

As for `CC(C)n1cc(NC(=O)c2cnc3ccc(N[C@@H]4CCCNC4)nn23)c(C(F)(F)F)n1`, the IC50 in assay [5] is 0.077 µM.

As to `Cn1cc(NC(=O)c2cnc3ccc(N[C@@H]4CCNC4)nn23)c(C(F)F)n1`, the IC50 in assay [1] is 8.3 µM; in [2] it was 45 µM; in assay [3], above 50 µM; in [4], 3.6 µM; in assay [5], 0.0077 µM.

In the case of `CN(c1ccc2ncc(C(=O)Nc3cn(C)nc3C(F)F)n2n1)[C@@H]1CCCNC1`, the half-inhibitory concentration (IC50) in assay [5] is above 1 µM.

On to `Cc1nn2ccc(N[C@@H]3CCCNC3)nc2c1C(=O)Nc1cn(C)nc1C(F)F`, for which the half-maximal inhibitory concentration (IC50) in assay [5] was above 1 µM.

Turning to `Cn1cc(NC(=O)c2cnc3ccc(N4CCNCC4)nn23)c(C(F)F)n1`, the half-inhibitory concentration (IC50) in assay [5] is 0.0655 µM.

Regarding `Cc1nn(C)cc1NC(=O)c1cnc2ccc(N[C@@H]3CCCNC3)nn12`, the IC50 in [5] is above 1 µM.

On to `Cn1cc(NC(=O)c2cnc3ccc(N[C@H]4CCCNC4)nn23)c(C(F)F)n1`, for which the half-maximal inhibitory concentration (IC50) in assay [1] is 22.3 µM; in [2], above 50 µM; in assay [3], above 50 µM; in assay [4], 22.3 µM; in [5], 0.0362 µM.

In the case of `Cc1nc2ccc(N[C@@H]3CCCNC3)nn2c1C(=O)Nc1cn(C)nc1C(F)F`, the IC50 in assay [5] is above 1 µM.

On to `Cn1cc(NC(=O)c2cnc3ccc(N[C@@H]4CCCNC4)nn23)c(C(F)(F)F)n1`, for which the half-maximal inhibitory concentration (IC50) is 5.9 µM in assay [1]; above 50 µM in assay [2]; above 50 µM in [3]; 2.8 µM in assay [4]; 0.0235 µM in assay [5].

For the compound `Cn1cc(NC(=O)c2cnn3ccc(N4CCC[C@@H](N)C4)nc23)c(C(F)F)n1`, the IC50 in [1] was determined as 7.3 µM; in [2], 19 µM; in assay [3], 29.2 µM; in assay [4], 5.5 µM; in assay [5] it was 0.0093 µM.

By inhibition is commonly meant how much of the control response was suppressed. Take `Cn1cc(NC(=O)c2cnc3ccc(N[C@@H]4CCCNC4)nn23)c(C(F)F)n1`: the inhibition entry in assay [6], in [10], in [11] and in assay [14] was “Active” in each case. Besides, the inhibition in assay [7] was above 50%; in [9] it was above 50%; in [12] it was “Dose-dependent effect”; in assay [13], “Dose-dependent effect”; in assay [15], above 50%. Further, in [8], the CI amounted to 0.13. Besides, the half-inhibitory concentration (IC50) stood at 1.2 µM in assay [1]; 11.4 µM in [2]; 40.1 µM in [3]; 0.7 µM in [4]; 0.0013 µM in [5].

On to `Cn1cc(NC(=O)c2cnc3ccc(NCCN)nn23)c(C(F)F)n1`, for which the 50% inhibitory concentration (IC50) in assay [1] was 17.7 µM; in [2] it was above 50 µM; in assay [3], above 50 µM; in assay [4], 8.8 µM; in assay [5], 0.0175 µM.

(Values after ChEMBL document CHEMBL4765255, “Design and synthesis of Imidazo[1,2-b]pyridazine IRAK4 inhibitors for the treatment of mutant MYD88 L265P diffuse large B-cell lymphoma” (Eur J Med Chem, 2020).)
